# Measurements gathered from unrelated publications.
# Lines come from different studies, so protocols differ.
# Target: Serine/threonine-protein kinase ULK1 (ULK1, Homo sapiens, UniProt O75385)
# Sequence (O75385 1-1050, as in one of the studies): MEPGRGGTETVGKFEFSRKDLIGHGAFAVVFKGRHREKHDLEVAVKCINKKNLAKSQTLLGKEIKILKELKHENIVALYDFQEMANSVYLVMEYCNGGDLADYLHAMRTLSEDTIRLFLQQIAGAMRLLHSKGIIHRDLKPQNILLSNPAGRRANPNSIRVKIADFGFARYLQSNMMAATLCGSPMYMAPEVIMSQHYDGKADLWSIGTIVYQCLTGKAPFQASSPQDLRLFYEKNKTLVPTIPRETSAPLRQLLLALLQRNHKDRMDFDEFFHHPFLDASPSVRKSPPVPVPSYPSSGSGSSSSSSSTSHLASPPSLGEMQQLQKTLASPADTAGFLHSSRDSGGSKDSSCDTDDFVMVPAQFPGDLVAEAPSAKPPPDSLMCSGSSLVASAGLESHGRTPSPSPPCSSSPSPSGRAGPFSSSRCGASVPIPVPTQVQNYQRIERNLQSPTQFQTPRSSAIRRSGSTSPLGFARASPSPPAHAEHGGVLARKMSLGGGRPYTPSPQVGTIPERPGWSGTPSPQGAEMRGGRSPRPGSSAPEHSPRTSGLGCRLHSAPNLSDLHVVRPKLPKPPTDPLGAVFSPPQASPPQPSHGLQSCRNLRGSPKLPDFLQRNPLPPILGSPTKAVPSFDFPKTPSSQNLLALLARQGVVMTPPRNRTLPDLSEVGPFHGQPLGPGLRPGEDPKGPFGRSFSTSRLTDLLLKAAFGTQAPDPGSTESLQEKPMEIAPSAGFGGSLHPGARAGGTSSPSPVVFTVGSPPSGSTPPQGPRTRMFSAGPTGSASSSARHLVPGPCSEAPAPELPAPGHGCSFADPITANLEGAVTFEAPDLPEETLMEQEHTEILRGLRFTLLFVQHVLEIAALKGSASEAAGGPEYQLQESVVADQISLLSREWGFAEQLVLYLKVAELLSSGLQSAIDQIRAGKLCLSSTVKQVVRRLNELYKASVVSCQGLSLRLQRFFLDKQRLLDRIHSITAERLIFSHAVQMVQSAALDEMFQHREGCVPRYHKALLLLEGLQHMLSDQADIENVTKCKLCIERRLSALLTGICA
Compound,assay,setting,endpoint,value
COc1ccc2oc(-c3ccc4nc(N)oc4c3)c/c(=N\c3ccccc3NC(=O)CCN)c2c1,binding,1 µM,remaining binding,99%
COc1ccc2[nH]c3c4[nH]c5ccc(OC)cc5c4c4c(c3c2c1)C(=O)NC4=O,binding,1 µM,remaining binding,100%
CCCCC(=O)Nc1ccc(-c2ccc3ncn(CCC)c(=O)c3c2)cn1,"binding, competition with immobilised ligand",0.5 µM,remaining binding,94%
Cc1cc(S(=O)(=O)N[C@H]2CC[C@H](CN3CCN(c4ccc(C5CCC(=O)NC5=O)cc4F)CC3)CC2)ccc1Nc1ncc(C(F)(F)F)c(N2CCC[C@](C)(O)C2)n1 (stereo partly drawn),"binding, competition with immobilised ligand",1 µM,remaining binding,5.7%
CO[C@@H]1[C@H](N(C)C(=O)c2ccccc2)C[C@H]2O[C@]1(C)n1c3ccccc3c3c4c(c5c6ccccc6n2c5c31)C(=O)NC4,"enzyme activity, inhibitor",1 µM,inhibition,7%
C[C@]1(O)CCCN(c2nc(Nc3ccc(S(=O)(=O)N[C@H]4CC[C@H](CN5CCN(c6ccc(C7CCC(=O)NC7=O)cc6F)CC5)CC4)cc3F)ncc2C(F)(F)F)C1 (stereo partly drawn),"binding, competition with immobilised ligand",1 µM,remaining binding,49%
C[C@H]1CC[C@H](n2c3cnccc3c3cnc(Nc4ccc5c(n4)CCN(C(=O)CO)C5)nc32)CC1,cell-free assay,1 µM,remaining signal,94%
C1=C/COCc2cc(ccc2OCCN2CCCC2)Nc2nccc(n2)-c2cccc(c2)COC/1,cell-free assay,0.1 µM,remaining signal,90%
C=CC(=O)N1CCC([C@@H]2CCNc3c(C(N)=O)c(-c4ccc(Oc5ccccc5)cc4)nn32)CC1,"enzyme activity, inhibitor",1 µM,inhibition,0%
